Measured values as given in ChEMBL document CHEMBL1821635, “Synthesis and evaluation of aliphatic-chain hydroxamates capped with osthole derivatives as histone deacetylase inhibitors” (Eur J Med Chem, 2011).
Active and inactive are the calls of the source. The rule behind the calls is not given here.

Assays:
Histone deacetylase = assay: Inhibition of HDAC from human HeLa nuclear extract using Boc-Lys(Ac)-AMC as substrate incubated 30 mins before substrate addition measured after 30 mins post substrate addition by fluorescence assay; assay type: protein assay
PC-3 = assay: Antiproliferative activity against human PC3 cells after 48 hrs by SRB assay; assay type: functional
Summary of the method: (§1)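 Cells seeded in medium with 5% FBS; after 24 h a T0 set fixed with 10% TCA. Compound or vehicle (0.1% DMSO) added for 48 h, then fixed with 10% TCA, stained with 0.4% SRB in 1% acetic acid, bound dye solubilized in 10 mM Trizma base, absorbance at 515 nm. GI50 = concentration halving net protein increase versus control, from [1−(Tx−T0)/(C−T0)]×100%.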

A549 = assay: Antiproliferative activity against human A549 cells after 48 hrs by SRB assay; assay type: functional; summary of the method: as §1
[1] = Antiproliferative activity against human Hep3B cells after 48 hrs by SRB assay; assay type: functional, Hep 3B2; summary of the method: as §1
Histone deacetylase 1 = Histone deacetylase 1 (Homo sapiens, UniProt Q13547); assay: Inhibition of HDAC1 using KI-177 as substrate incubated 30 mins before substrate addition measured after 30 mins post substrate addition by fluorescence assay
Histone deacetylase 1, sequence (Q13547 whole entry): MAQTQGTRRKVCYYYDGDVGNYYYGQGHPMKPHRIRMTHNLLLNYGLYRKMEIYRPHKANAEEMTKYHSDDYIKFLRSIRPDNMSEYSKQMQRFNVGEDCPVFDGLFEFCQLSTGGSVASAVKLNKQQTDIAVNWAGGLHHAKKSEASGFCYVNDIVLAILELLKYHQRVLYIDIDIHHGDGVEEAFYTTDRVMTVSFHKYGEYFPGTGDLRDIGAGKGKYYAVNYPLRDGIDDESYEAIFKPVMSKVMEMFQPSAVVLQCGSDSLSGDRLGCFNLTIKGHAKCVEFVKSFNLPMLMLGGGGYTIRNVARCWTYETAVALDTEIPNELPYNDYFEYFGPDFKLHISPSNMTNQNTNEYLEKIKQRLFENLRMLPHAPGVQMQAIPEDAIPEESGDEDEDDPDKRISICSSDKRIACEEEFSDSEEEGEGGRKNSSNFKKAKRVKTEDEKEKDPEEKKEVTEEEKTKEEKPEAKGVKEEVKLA

Histone deacetylase 8 = target: T1, Histone deacetylase 8 (Homo sapiens, UniProt Q9BY41); assay: Inhibition of human HDAC8 using Boc-Lys(TFA)-AMC as substrate incubated 30 mins before substrate addition measured after 30 mins post substrate addition by fluorescence assay
T1 sequence (Q9BY41 whole entry): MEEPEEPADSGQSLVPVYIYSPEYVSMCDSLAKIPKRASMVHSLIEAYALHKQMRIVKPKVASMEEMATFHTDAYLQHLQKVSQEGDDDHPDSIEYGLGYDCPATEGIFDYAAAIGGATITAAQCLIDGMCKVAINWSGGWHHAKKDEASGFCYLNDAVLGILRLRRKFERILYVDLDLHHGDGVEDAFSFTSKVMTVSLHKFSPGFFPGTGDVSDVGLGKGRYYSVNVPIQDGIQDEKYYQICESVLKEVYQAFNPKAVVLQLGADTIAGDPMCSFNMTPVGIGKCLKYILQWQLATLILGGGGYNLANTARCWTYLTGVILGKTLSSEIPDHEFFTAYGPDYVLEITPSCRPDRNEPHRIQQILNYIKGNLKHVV

Histone deacetylase 4 = Histone deacetylase 4 (Homo sapiens, UniProt P56524); assay: Inhibition of HDAC4 using Boc-Lys(TFA)-AMC as substrate incubated 30 mins before substrate addition measured after 30 mins post substrate addition by fluorescence assay
Histone deacetylase 4, sequence (P56524 whole entry): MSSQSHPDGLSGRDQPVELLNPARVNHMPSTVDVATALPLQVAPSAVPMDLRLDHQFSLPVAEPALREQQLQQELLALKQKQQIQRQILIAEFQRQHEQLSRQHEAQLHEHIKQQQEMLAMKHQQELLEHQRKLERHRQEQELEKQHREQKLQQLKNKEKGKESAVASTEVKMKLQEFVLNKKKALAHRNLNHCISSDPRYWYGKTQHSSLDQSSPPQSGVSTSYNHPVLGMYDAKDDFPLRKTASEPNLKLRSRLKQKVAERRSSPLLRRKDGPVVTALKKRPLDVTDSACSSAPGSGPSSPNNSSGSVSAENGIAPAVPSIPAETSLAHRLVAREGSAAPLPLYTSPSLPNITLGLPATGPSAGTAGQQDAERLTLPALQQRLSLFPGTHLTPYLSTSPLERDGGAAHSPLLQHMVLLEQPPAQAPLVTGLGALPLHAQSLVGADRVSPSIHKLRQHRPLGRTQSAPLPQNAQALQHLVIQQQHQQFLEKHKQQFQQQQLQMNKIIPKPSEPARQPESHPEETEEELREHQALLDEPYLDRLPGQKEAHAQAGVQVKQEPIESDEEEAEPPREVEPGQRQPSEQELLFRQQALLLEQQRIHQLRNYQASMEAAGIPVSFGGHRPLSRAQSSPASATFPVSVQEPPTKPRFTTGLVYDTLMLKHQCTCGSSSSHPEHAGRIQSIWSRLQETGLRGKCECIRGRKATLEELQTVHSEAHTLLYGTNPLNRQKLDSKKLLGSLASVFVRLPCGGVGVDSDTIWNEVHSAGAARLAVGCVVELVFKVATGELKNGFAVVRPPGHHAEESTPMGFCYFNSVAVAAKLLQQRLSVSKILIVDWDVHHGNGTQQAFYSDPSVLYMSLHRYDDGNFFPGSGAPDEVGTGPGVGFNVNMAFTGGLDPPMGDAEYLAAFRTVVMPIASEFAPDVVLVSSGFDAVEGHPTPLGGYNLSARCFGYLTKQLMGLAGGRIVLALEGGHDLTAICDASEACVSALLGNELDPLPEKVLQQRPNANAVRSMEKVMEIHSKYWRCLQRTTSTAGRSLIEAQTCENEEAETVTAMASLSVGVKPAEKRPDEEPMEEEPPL

[2] = target: T2, Protein deacetylase HDAC6 (Homo sapiens, UniProt Q9UBN7); assay: Inhibition of HDAC6 using Boc-Lys(Ac)-AMC as substrate incubated 30 mins before substrate addition measured after 30 mins post substrate addition by fluorescence assay
T2 sequence (Q9UBN7 whole entry): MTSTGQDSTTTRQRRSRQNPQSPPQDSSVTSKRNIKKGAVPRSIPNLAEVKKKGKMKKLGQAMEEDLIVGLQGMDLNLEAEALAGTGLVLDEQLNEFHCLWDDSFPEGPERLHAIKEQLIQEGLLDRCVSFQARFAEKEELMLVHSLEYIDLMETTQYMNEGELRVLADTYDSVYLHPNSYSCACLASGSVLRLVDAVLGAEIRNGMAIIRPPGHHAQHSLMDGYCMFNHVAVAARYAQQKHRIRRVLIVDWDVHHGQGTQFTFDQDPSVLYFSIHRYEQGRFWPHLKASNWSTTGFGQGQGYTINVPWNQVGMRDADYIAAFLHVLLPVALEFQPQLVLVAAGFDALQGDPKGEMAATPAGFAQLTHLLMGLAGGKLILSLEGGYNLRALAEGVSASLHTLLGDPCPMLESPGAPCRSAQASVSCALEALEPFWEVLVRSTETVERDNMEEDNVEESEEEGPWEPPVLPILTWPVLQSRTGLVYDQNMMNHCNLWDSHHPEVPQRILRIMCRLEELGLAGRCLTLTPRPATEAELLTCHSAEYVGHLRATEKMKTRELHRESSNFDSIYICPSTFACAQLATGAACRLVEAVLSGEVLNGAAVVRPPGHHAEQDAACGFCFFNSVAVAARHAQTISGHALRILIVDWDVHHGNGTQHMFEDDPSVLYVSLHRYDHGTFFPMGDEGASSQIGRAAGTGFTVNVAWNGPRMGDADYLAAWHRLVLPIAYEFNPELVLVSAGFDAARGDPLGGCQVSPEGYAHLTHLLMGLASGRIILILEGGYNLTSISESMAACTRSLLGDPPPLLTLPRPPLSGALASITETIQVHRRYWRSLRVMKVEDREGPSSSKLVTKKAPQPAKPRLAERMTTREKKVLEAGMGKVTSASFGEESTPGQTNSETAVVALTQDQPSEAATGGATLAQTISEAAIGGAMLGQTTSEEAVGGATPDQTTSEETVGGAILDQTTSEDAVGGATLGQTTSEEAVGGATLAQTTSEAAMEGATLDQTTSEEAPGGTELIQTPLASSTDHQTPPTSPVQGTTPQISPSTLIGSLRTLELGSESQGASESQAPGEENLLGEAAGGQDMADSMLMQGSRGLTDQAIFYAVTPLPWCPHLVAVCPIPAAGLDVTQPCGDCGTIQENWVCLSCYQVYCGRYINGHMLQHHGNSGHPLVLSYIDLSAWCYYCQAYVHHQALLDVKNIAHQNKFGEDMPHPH

[3] = target: T3, Histone deacetylase (Homo sapiens) (UniProt Q13547+O15379+Q9UBN7+Q92769+Q9UQL6+Q8WUI4+Q9BY41+Q96DB2+P56524+Q9UKV0+Q969S8); assay: Inhibition of HDAC in human prostate cancer cells assessed as induction of hyperacetylation of histone H3 after 16 hrs by SDS-PAGE and Western blot analysis; assay type: cell-based; conditions: Cancer cell lines
Summary of the method: (§2)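 Cells exposed to inhibitor at […] for 16 h. Whole-cell lysates made in ice-cold Tris pH 7.4 buffer with Triton X-100, protease and phosphatase inhibitors, run on 13% SDS-PAGE gels. Western blot for acetylated histone H3 (polyclonal) or acetylated alpha-tubulin (monoclonal), beta-actin as loading control, HRP secondary, ECL detection.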

[4] = target: T3, Histone deacetylase (Homo sapiens); assay: Inhibition of HDAC in human prostate cancer cells assessed as induction of hyperacetylation of alpha-tubulin after 16 hrs by SDS-PAGE and Western blot analysis; assay type: cell-based; conditions: Cancer cell lines; summary of the method: as §2

| SMILES | IC50 (Histone deacetylase) [nM] | GI50 (PC-3; Homo sapiens, PC-3, 48 h) [nM] | GI50 (A549; Homo sapiens, A549, 48 h) [nM] | IC50 (Histone deacetylase 1) [nM] | IC50 (Histone deacetylase 8) [nM] | IC50 (Histone deacetylase 4) [nM] | IC50 [2] [nM] | inhibition [3] | inhibition [4] | GI50 (PC-3) [nM] | GI50 (A549) [nM] | GI50 ([1]; Homo sapiens, Hep3B, 48 h) [nM] | GI50 [1] [nM] |
| --- | --- | --- | --- | --- | --- | --- | --- | --- | --- | --- | --- | --- | --- |
| CC(C)CCc1c(OCCCCCCCC(=O)NO)ccc2ccc(=O)oc12 | 39 | – | 2190 | – | – | – | – | – | – | – | – | 3580 | – |
| CC(C)CCc1c(OCCCCC(=O)NO)ccc(CCC(=O)NO)c1O | 426.3 | 14400 | 10000 | – | – | – | – | – | – | – | – | 14100 | – |
| CC(C)CCc1c(OCCCCCCC(=O)NO)ccc(CCC(=O)NO)c1O | 24.6 | 4730 | 6160 | 42.9 | 268 | > 10000 | 15.9 | inactive | inactive | – | – | 4720 | – |
| CC(C)CCc1c(OCCCCCC(=O)NO)ccc(CCC(=O)NO)c1O | 209.9 | 2520 | 5410 | – | – | – | – | – | – | – | – | 1980 | – |
| CC(C)CCc1c(OCCCCC(=O)NO)ccc2ccc(=O)oc12 | 523.2 | 1940 | 2760 | – | – | – | – | – | – | – | – | 1310 | – |
| CC(C)CCc1c(OCCCCCCC(=O)NO)ccc2ccc(=O)oc12 | 22.2 | – | 660 | 32.3 | 553 | > 10000 | 15.2 | Dose-dependent effect | Dose-dependent effect | – | – | 750 | – |
| CC(C)CCc1c(OCCCCCCCC(=O)NO)ccc(CCC(=O)NO)c1O | 28.9 | 1730 | 2670 | 41.5 | 279 | > 10000 | 14.2 | – | – | – | – | 1270 | – |
| O=C(CCCCCCC(=O)Nc1ccccc1)NO [VORINOSTAT] | – | – | – | – | – | – | – | – | – | 1020 | 790 | – | 1210 |

Further lines, with some results ahead:

| IC50 (Histone deacetylase) [nM] | GI50 (PC-3; Homo sapiens, PC-3, 48 h) [nM] | GI50 (A549; Homo sapiens, A549, 48 h) [nM] | IC50 (Histone deacetylase 1) [nM] | IC50 (Histone deacetylase 8) [nM] | IC50 (Histone deacetylase 4) [nM] | IC50 [2] [nM] | inhibition [3] | inhibition [4] | GI50 (PC-3) [nM] | GI50 (A549) [nM] | SMILES | GI50 ([1]; Homo sapiens, Hep3B, 48 h) [nM] | GI50 [1] [nM] |
| --- | --- | --- | --- | --- | --- | --- | --- | --- | --- | --- | --- | --- | --- |
| 111.7 | > 30000 | > 30000 | – | – | – | – | – | – | – | – | CC(C)CCc1c(OCCCCCCCC(=O)NO)ccc2c1OC(=O)CC2 | > 30000 | – |
| 23.7 | > 30000 | > 30000 | 52.7 | 1080 | > 10000 | 40 | – | – | – | – | CC(C)CCc1c(OCCCCCCC(=O)NO)ccc2c1OC(=O)CC2 | > 30000 | – |
| 711.6 | > 30000 | > 30000 | – | – | – | – | – | – | – | – | CC(C)CCc1c(OCCCCC(=O)NO)ccc2c1OC(=O)CC2 | > 30000 | – |
| 128.2 | – | 870 | – | – | – | – | – | – | – | – | CC(C)CCc1c(OCCCCCC(=O)NO)ccc2ccc(=O)oc12 | 800 | – |
| 425.5 | > 30000 | > 30000 | – | – | – | – | – | – | – | – | CC(C)CCc1c(OCCCCCC(=O)NO)ccc2c1OC(=O)CC2 | > 30000 | – |
